Measured values collected from several papers.
Compare with care: the assays were run in different laboratories.
Target: LIM domain kinase 2 (LIMK2, Homo sapiens, UniProt P53671)

SMILES | assay | setting | remaining binding
CNC(=O)c1ccc(Nc2ncc(C(F)(F)F)c(NCc3nccnc3N(C)S(C)(=O)=O)n2)cc1 | cell-free assay, competition with immobilised ligand | 0.1 µM | 87%
CN(c1nccc(-c2cnn3ncccc23)n1)C1CC1 | binding | 1 µM | 100%
c1cncc(-c2cccc(Nc3nccc(NC4CCCCC4)n3)c2)c1 | binding, competition with immobilised ligand | 10 µM | 45%
O=C(c1ccc(Nc2ncc(Cl)c(-c3cc4ccccc4s3)n2)cc1)N1CCC(N2CCCC2)CC1 | binding, competition with immobilised ligand | 1 µM | 30%
O=C(NCC1CCOCC1)c1n[nH]cc1NC(=O)c1c(F)cccc1F | binding, competition with immobilised ligand | 1 µM | 97%
COc1cnc(Nc2cccc(S(N)(=O)=O)c2)nc1N1CCN(c2ccccc2)C(=O)C1 | binding, competition with immobilised ligand | 1 µM | 100%
O=S(=O)(NC1CCC(c2cc(F)ccc2F)(S(=O)(=O)c2ccc(Cl)cc2)CC1)C(F)(F)F (stereo not shown) | cell-free assay, competition with immobilised ligand | 1 µM | 87%
COc1ccnn2ncc(-c3ccnc(N(C)C)n3)c12 | binding | 1 µM | 82%
O=C(NCCCN1CCOCC1)c1ccc(Nc2nccc(-c3cc4ccccc4s3)n2)cc1 | binding, competition with immobilised ligand | 1 µM | 59%
CN(C)c1ncc(F)c(-c2cnn3ncccc23)n1 | binding | 1 µM | 82%
CN(C)c1ncnc(-c2ccc3nc(Nc4cc(CN5CCN(C(=O)CC(F)(F)F)CC5)ccn4)[nH]c3c2)c1Cl | cell-free assay, competition with immobilised ligand | 1 µM | 100%
C[C@H]1CCN(c2nccc(-c3cnn4ncccc34)n2)C1 | binding | 1 µM | 75%
O=C(NCCCN1CCOCC1)c1ccc(Nc2ncc(Cl)c(-c3ccc(Cl)s3)n2)cc1 | binding, competition with immobilised ligand | 1 µM | 83%
O=c1nc(-c2ccccn2)sc2ccccc12 | binding, competition with immobilised ligand | 1 µM | 100%
C=CC(=O)N1CCC(C(=O)NCC(=O)N2CCN(c3nc(-c4cnc(N)nc4C(F)F)nc(N4CCOCC4)n3)CC2)CC1 | binding, competition with immobilised ligand | 1 µM | 97%
COc1cnc(Nc2cccc(S(N)(=O)=O)c2)nc1N1CCN(c2ccccc2)CC1 | binding, competition with immobilised ligand | 1 µM | 96%
CN(C)C(=O)Cn1cc(-c2nc(C3(c4ccc(-c5cnc(N)nc5)cc4)CC3)no2)cn1 | cell-free assay, competition with immobilised ligand | 1 µM | 85%
Nc1ncc2c(n1)-c1c([nH]c3ccc(C#CC4CC4)cc13)CCCC2 | binding, competition with immobilised ligand | 1 µM | 91%
CN(CCCC(F)(F)F)c1nccc(-c2cnn3ncccc23)n1 | binding | 1 µM | 95%
O=C1NC(c2ccccn2)Sc2ccccc21 (stereo not shown) | cell-free assay, competition with immobilised ligand | 1 µM | 92%
N[C@H]1CCN(c2nccc(-c3cnn4ncccc34)n2)C1 | binding | 1 µM | 100%
CCN1CCN(Cc2ccc(C(=O)Nc3ccc(C)c(Oc4ccc5c(c4)CC(=O)N5)c3)cc2C(F)(F)F)CC1 | binding, competition with immobilised ligand | 1 µM | 100%
